From ChEMBL document CHEMBL3352663, “Inhibition of group IVA cytosolic phospholipase A2 by thiazolyl ketones in vitro, ex vivo, and in vivo” (J Med Chem, 2014)
Activity calls are given as the source filed them. The rule behind the calls is not given here.

Columns and labels:
[1] = tested on: SW982; experiment: Inhibition of IL-1beta-induced arachidonic acid release in human SW982 cells using [3H]AA at 10 uM by liquid scintillation counting; assay type: functional; conditions: for inhibition at 10 µM: SW982, 4 h
Method in brief: (§1)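 SW982 synovial sarcoma cells were serum-starved and labelled overnight with 3H-AA (0.4 µCi/mL) and 14C-OA (0.067 µCi/mL), then washed with PBS/fBSA. They were pretreated 1 h with inhibitor (10 µM single point, or 0-20 µM for IC50), then stimulated with IL-1β 10 ng/mL for 4 h. Released radioactivity was counted by scintillation relative to total incorporated label; DMSO served as vehicle; ≥3 independent experiments in triplicate.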

[2] = species: Homo sapiens; experiment: Inhibition of human recombinant GV sPLA2 using 400 uM Triton X-100/98.3 uM PAPC/1.7 uM 14C-labeled PAPC substrate mixedmicelles at 1 uM
[3] = tested on: SW982; experiment: Inhibition of IL-1beta-induced oleic acid release in human SW982 cells using [3H]OA at 0 to 20 uM by liquid scintillation counting; assay type: functional, cell-based
[4] = molecular target: T1, Cytosolic phospholipase A2 (Homo sapiens) (UniProt P47712); experiment: Inhibition of human recombinant GIVA cPLA2 at 1 uM in vitro vesicle assay
T1 sequence (whole entry): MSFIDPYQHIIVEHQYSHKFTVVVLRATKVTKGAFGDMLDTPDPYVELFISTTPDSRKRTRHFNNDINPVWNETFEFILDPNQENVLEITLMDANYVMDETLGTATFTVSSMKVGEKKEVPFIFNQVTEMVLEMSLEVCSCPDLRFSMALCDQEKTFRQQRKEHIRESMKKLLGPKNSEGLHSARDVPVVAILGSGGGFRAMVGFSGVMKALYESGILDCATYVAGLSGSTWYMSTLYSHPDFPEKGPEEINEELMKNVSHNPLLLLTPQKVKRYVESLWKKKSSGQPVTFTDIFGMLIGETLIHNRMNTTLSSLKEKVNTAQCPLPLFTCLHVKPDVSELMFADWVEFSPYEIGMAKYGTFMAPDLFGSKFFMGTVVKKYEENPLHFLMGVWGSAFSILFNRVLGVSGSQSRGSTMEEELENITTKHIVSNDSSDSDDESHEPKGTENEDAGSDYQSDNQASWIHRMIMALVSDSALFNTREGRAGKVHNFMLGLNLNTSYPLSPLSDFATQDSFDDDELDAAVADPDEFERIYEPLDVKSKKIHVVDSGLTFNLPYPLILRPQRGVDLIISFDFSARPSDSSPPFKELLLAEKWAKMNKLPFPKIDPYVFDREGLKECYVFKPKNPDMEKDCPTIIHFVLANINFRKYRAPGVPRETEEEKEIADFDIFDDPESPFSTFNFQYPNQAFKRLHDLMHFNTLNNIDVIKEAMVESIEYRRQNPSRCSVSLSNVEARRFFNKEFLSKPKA
Method in brief: (§2)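 Recombinant human GIVA cPLA2 was preincubated with 1% DMSO ± inhibitor (80 s at 37 °C, then 10 min at 25 °C). Sonicated vesicles of 1-palmitoyl-2-[14C]arachidonyl-PC (0.2 μM) were added and incubated 1 h at 37 °C. The reaction was stopped with chloroform/methanol. Single-point tests used 1 µM inhibitor; IC50 determinations used 0-3 µM.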

[5] = molecular target: T1, Cytosolic phospholipase A2 (Homo sapiens); experiment: Inhibition of human recombinant GIVA cPLA2 using 400 uM Triton X-100/97 uM PAPC/1.8 uM 14C-labeled PAPC/3uM PIP2 substrate mixedmicelles at 0.091 mole fraction
[6] = tested on: SW982; experiment: Inhibition of IL-1beta-induced oleic acid release in human SW982 cells using [3H]OA at 10 uM by liquid scintillation counting; assay type: functional; conditions: SW982, 4 h
[7] = molecular target: T2, Cytosolic phospholipase A2 (Homo sapiens, UniProt P47712); experiment: Inhibition of human recombinant GIVA cPLA2 in vitro vesicle assay; method in brief: as §2
T2 sequence (P47712 whole entry): T1 sequence (whole entry)

[8] = tested on: SW982; experiment: Inhibition of IL-1beta-induced arachidonic acid release in human SW982 cells using [3H]AA by liquid scintillation counting; assay type: functional, cell-based; method in brief: as §1
[9] = molecular target: T1, Cytosolic phospholipase A2 (Homo sapiens); experiment: Inhibition of human recombinant GIVA cPLA2 using 400 uM Triton X-100/97 uM PAPC/1.8 uM 14C-labeled PAPC/3uM PIP2 substrate mixedmicelles
Method in brief: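 Modified Dole assay of recombinant human GIVA cPLA2. Mixed micelles contained 400 µM Triton X-100, 97 µM PAPC, 1.8 µM 14C-PAPC and 3 µM PIP2 in 100 mM HEPES pH 7.5 with 90 µM CaCl2, 2 mM DTT and 0.1 mg/mL BSA. Percent inhibition was measured at 0.091 mole fraction inhibitor. XI(50) is the mole fraction giving 50% inhibition.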

[10] = tested on: Mus musculus; experiment: Antiinflammatory activity in DBA/1 mouse […] assessed as reduction in capillary and synovial hyperplasia at 7.5 mg/kg, ip treatment started on day 21 after […] measured on day 32; assay type: functional, organism-based; set-up: dose 7.5 mg/kg
Method in brief: (§3)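 Prophylactic collagen-induced arthritis in male DBA/1 mice. Bovine type II collagen (2 mg/mL) was emulsified 1:1 in Freund's complete adjuvant and 0.1 mL injected at the tail base on day 0, with a booster on day 21. Daily ip dosing in DMSO at 2 mL/Kg began 1 h before the booster. Arthritis index was scored through day 41. Histology groups were killed at day 32 after […] of dosing; hind paws were scored blind (0-5) for infiltration, hyperplasia and damage.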

[11] = tested on: Mus musculus; experiment: Antiinflammatory activity in DBA/1 mouse […] model assessed as reduction in articular cavity at 7.5 mg/kg, ip treatment started on day 21 after second […] measured on day 32; assay type: functional, organism-based; set-up: dose 7.5 mg/kg; method in brief: as §3
[12] = tested on: Mus musculus; experiment: Antiinflammatory activity in DBA/1 mouse […] model assessed as reduction in peripheral tissue inflammatory cell infiltration at 7.5 mg/kg, ip treatment started on day 21 after […] measured on day 32; assay type: functional, organism-based; set-up: dose 7.5 mg/kg; method in brief: as §3
[13] = tested on: Mus musculus; experiment: Reduction in PGE2 level in DBA/1 mouse plasma at 0.3 mg/kg, ip by EIA analysis relative to control; assay type: functional, organism-based; set-up: dose 0.3 mg/kg
Method in brief: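 Plasma came from collagen-induced arthritic DBA/1 mice at termination, about 5 h after the last daily ip dose. Samples were diluted 1:1000-1:6000 in EIA buffer and incubated 18 h at 4 °C in a PGE2 EIA, read at OD550. Levels are expressed relative to DMSO-vehicle arthritic mice; n=10-11 per group, ±SD.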

[14] = Homo sapiens, SW982, 4 h, read-out: IC50

Row | SMILES | inhibition [1] | inhibition [2] | inhibition [3] | inhibition [4] | inhibition [5] | inhibition at 10 µM [6] | IC50 [7] | inhibition at 10 µM [1] | IC50 ([8]; sw982) | IC50 [8, 14] | XI50 (mole fraction) [9] | inhibition [10] | inhibition [11] | inhibition [12] | inhibition [13]
1 | CCCCCCCCCCCCOCC(=O)c1nc(CC(=O)OCC)cs1 | inactive | 55% | inactive | inactive | 49% |  |  |  |  |  |  |  |  |  | 
2 | O=C(COc1ccc(F)cc1)c1nccs1 | inactive | 4% |  | 7% | 58% | 25% | Not Active |  |  |  |  |  |  |  | 
3 | CCCCCCCCCCCCOCC(=O)c1nc(C(=O)OCC)cs1 |  | 48% | inactive | 21% | 48% |  | Not Active | 9% | Not Active |  |  |  |  |  | 
4 | CCCCCCCCc1ccc(OCC(=O)c2nccs2)cc1 |  | 46% | inactive | 43% | > 90% |  |  | > 90% |  | 3.6 µM | 0.02 |  |  |  | 
5 | CN(Cc1cnc2nc(N)nc(N)c2n1)c1ccc(C(=O)N[C@@H](CCC(=O)O)C(=O)O)cc1 |  |  |  |  |  |  |  |  |  |  |  | inactive | inactive | inactive | Active
6 | CCCCCCCCc1ccc(OCC(=O)c2nc(CC(=O)OCC)cs2)cc1 |  | 50% |  | 25% | 64% | 20% | Not Active | 71% |  | 5 µM |  |  |  |  | 
7 | O=C(COc1ccccc1)c1nccs1 |  | 0% |  | 26% | 40% | 20% | Not Active | 12% | Not Active |  |  |  |  |  | 
8 | O=C(COc1ccc(-c2ccccc2)cc1)c1nccs1 |  | 41% |  | 26% | 80% | 25% | Not Active | 73% |  | 2.8 µM |  |  |  |  | 
9 | CCCCCCCCc1ccc(OCC(=O)c2nc3ccccc3s2)cc1 |  | 55% |  | inactive | > 90% | 35% |  | 71% |  | 5.3 µM | 0.06 |  |  |  | 
